Structures can show the parent of a compound that is named as a salt.
How the values were obtained:
[1] = Antioxidant activity assessed as nitric oxide radical scavenging activity at 10 uM incubated in dark for 20 mins relative to control; type: functional
[2] = Antioxidant activity assessed as DPPH free radical scavenging activity at 20 uM incubated in dark for 20 mins relative to control; type: functional
Summary of the method: (§1)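 Compounds dissolved in DMSO and diluted in 100 mM Tris–HCl (pH 7.4). DPPH (0.1 mM in methanol) added with vigorous shaking, then held in the dark at room temperature for 20 min. Absorbance read at 517 nm with DMSO baseline correction. Compound-free control prepared the same way. Run in triplicate.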

[3] = Cytotoxicity against human HeLa cells assessed as decrease in cell viability after 48 hrs by MTT assay; type: functional, cell-based
Summary of the method: (§2)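 Cells seeded at 2 x 10^3 per well in MEM with 10% FBS and left to attach for 24 h. Exposed 48 h to 5, 10, 20, 50, 100 and 200 µM (printed µM/mL). Controls got medium with 0.2% DMSO. Duplicate treatments. After PBS wash, MTT (stock 1 mg/mL) added for 4 h at 37 °C. Formazan dissolved in DMSO and OD read at 590 nm.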

[4] = Antioxidant activity assessed as DPPH free radical scavenging activity at 50 uM incubated in dark for 20 mins relative to control; type: functional; summary of the method: as §1
[5] = Antioxidant activity assessed as nitric oxide radical scavenging activity at 2 uM incubated in dark for 20 mins relative to control; type: functional
[6] = Cytotoxicity against human QG56 cells assessed as decrease in cell viability after 48 hrs by MTT assay; type: functional, cell-based; settings: QG-56, 48 h; summary of the method: as §2
[7] = Antioxidant activity assessed as nitric oxide radical scavenging activity at 50 uM incubated in dark for 20 mins relative to control; type: functional
[8] = Antioxidant activity assessed as DPPH free radical scavenging activity at 2 uM incubated in dark for 20 mins relative to control; type: functional; summary of the method: as §1
[9] = Antioxidant activity assessed as nitric oxide radical scavenging activity at 20 uM incubated in dark for 20 mins relative to control; type: functional
[10] = Cytotoxicity against human HCT116 cells assessed as decrease in cell viability after 48 hrs by MTT assay; type: functional, cell-based; settings: HCT-116, 48 h; summary of the method: as §2
[11] = Antioxidant activity assessed as DPPH free radical scavenging activity at 10 uM incubated in dark for 20 mins relative to control; type: functional; summary of the method: as §1

Row | Compound | Activity [1] | Activity [2] | IC50 [3] | Activity [4] | Activity [5] | IC50 [6] | Activity [7] | Activity [8] | Activity [9] | IC50 [10] | Activity [11]
1 | COc1cc(/C=C/C(=O)C2=C(/C=C/c3ccc(O)c(OC)c3)NC(=O)NC2c2ccc(O)cc2)ccc1O (stereo not drawn) | 72% | 84.6% | 25 µM | 90.3% | 33.3% | 50 µM | 86.2% | 25% | 80.1% | 100 µM | 75%
2 | COc1cc(/C=C/C(=O)C2=C(/C=C/c3ccc(O)c(OC)c3)NC(=S)NC2c2ccc(C)cc2)ccc1O (stereo not drawn) | 19.9% | 51% | 25 µM | 62% | 10.2% | 12.5 µM | 41% | 15.5% | 30% | 50 µM | 43.2%
3 | COc1cc(/C=C/C(=O)C2=C(/C=C/c3ccc(O)c(OC)c3)NC(=S)NC2c2ccccc2O)ccc1O (stereo not drawn) | 70.8% | 72.3% | 25 µM | 86.3% | 34% | 50 µM | 88.5% | 25% | 79.9% | 100 µM | 60.2%
4 | COc1cc(/C=C/C(=O)C2=C(/C=C/c3ccc(O)c(OC)c3)NC(=S)NC2c2ccccc2)ccc1O (stereo not drawn) | 22% | 38% | 25 µM | 48% | 16.6% | 100 µM | 50.4% | 15.5% | 36.6% | 100 µM | 26.5%
5 | COc1cc(/C=C/C(=O)C2=C(/C=C/c3ccc(O)c(OC)c3)NC(=O)NC2c2cccc([N+](=O)[O-])c2)ccc1O (stereo not drawn) | 19.9% | 66.3% | 100 µM | 71% | 10.2% | 25 µM | 48% | 17% | 33% | 50 µM | 51.2%
6 | COc1cc(/C=C/C(=O)C2=C(/C=C/c3ccc(O)c(OC)c3)NC(=S)NC2c2c(Cl)cccc2Cl)ccc1O (stereo not drawn) | 20.2% | 43.2% | 100 µM | 50.2% | 15% | 100 µM | 50% | 17.7% | 33.9% | 50 µM | 29%
7 | COc1cc(/C=C/C(=O)C2=C(/C=C/c3ccc(O)c(OC)c3)NC(=O)NC2c2ccccc2Cl)ccc1O (stereo not drawn) | 23% | 46% | 100 µM | 55.5% | 16.6% | 100 µM | 56% | 20.2% | 38.7% | 50 µM | 40%
8 | COc1cc(/C=C/C(=O)C2=C(/C=C/c3ccc(O)c(OC)c3)NC(=S)NC2c2ccccc2Cl)ccc1O (stereo not drawn) | 21.2% | 56.6% | 50 µM | 60% | 15.5% | 50 µM | 55.6% | 16.2% | 39.2% | 100 µM | 43.2%
9 | COc1cc(/C=C/C(=O)C2=C(/C=C/c3ccc(O)c(OC)c3)NC(=O)NC2c2ccccc2)ccc1O (stereo not drawn) | 20% | 38.2% | 100 µM | 40.2% | 10.5% | 50 µM | 50.2% | 15.2% | 31% | 25 µM | 26.4%
10 | COc1cc(/C=C/C(=O)C2=C(/C=C/c3ccc(O)c(OC)c3)NC(=O)NC2c2c(Cl)cccc2Cl)ccc1O (stereo not drawn) | 20% | 31.9% | 25 µM | 43.2% | 11.2% | 100 µM | 44.2% | 11.2% | 33% | 50 µM | 19.2%
11 | COc1cccc2c1C(=O)c1c(O)c3c(c(O)c1C2=O)C[C@@](O)(C(=O)CO)C[C@@H]3O[C@H]1C[C@H](N)[C@H](O)[C@H](C)O1 [DOXORUBICIN HYDROCHLORIDE] | – | – | 2.5 µM | – | – | 2.5 µM | – | – | – | 5 µM | –
12 | COc1cc(/C=C/C(=O)C2=C(/C=C/c3ccc(O)c(OC)c3)NC(=O)NC2c2ccc(C)cc2)ccc1O (stereo not drawn) | 23.9% | 38.2% | 100 µM | 46% | 15.5% | 100 µM | 52.2% | 17.2% | 36.3% | 12.5 µM | 29.9%
13 | COc1cc(/C=C/C(=O)C2=C(/C=C/c3ccc(O)c(OC)c3)NC(=O)NC2c2ccccc2O)ccc1O (stereo not drawn) | 71% | 81% | 50 µM | 88.9% | 29.9% | 100 µM | 88% | 33.6% | 80.9% | 100 µM | 73.6%
14 | COc1cc(/C=C/C(=O)CC(=O)/C=C/c2ccc(O)c(OC)c2)ccc1O [CURCUMIN] | 22.2% | 42.2% | 50 µM | 50.2% | 12.2% | 100 µM | 59.9% | 6% | 36.5% | 50 µM | 33.2%
15 | COc1cc(/C=C/C(=O)C2=C(/C=C/c3ccc(O)c(OC)c3)NC(=O)NC2c2ccc(N(C)C)cc2)ccc1O (stereo not drawn) | 69.9% | 48% | 25 µM | 56% | 28.2% | 12.5 µM | 89.2% | 17.9% | 82.2% | 12.5 µM | 37.6%
16 | COc1cc(/C=C/C(=O)C2=C(/C=C/c3ccc(O)c(OC)c3)NC(=S)NC2c2ccc(N(C)C)cc2)ccc1O (stereo not drawn) | 59% | 83% | 12.5 µM | 89.5% | 32.3% | 25 µM | 84% | 30.2% | 72.1% | 12.5 µM | 72%

Source: ChEMBL document CHEMBL3856222, “Design, structure activity relationship, cytotoxicity and evaluation of antioxidant activity of curcumin derivatives/analogues” (Eur J Med Chem, 2016)
